{"source": "ChEMBL document CHEMBL4627320", "about": "“Discovery of CRBN E3 Ligase Modulator CC-92480 for the Treatment of Relapsed and Refractory Multiple Myeloma” (J Med Chem, 2020)", "key": {"[1]": {"target": "Protein cereblon/DNA damage-binding protein 1 (Homo sapiens, UniProt Q96SW2)", "assay": "Displacement of Cy5-conjugated CELMoD from N-terminal 6-His tagged CRBN (1 to 442 residues) (unknown origin)/DDB1 (1 to 1140 residues) (unknown origin) incubated for 10 mins by FRET assay", "type": "protein assay"}, "[2]": {"assay": "Drug metabolism in assay cell medium assessed as compound racemization measured within 24 hrs", "type": "physicochemical", "summary_of_the_method": "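Compound held in the same cell medium used for the H929 R10-1 antiproliferation assay; enantiomer levels followed by chiral monitoring over 24 h.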"}, "[3]": {"assay": "Cmax in monkey at 3 mg/kg, po", "type": "ADME, organism-based, Macaca mulatta", "parameters": "dose 3 mg/kg, route oral", "details": "rhesus monkey, in vivo"}, "[4]": {"assay": "AUC (0 to infinity) in Sprague-Dawley rat at 10 mg/kg, po", "type": "ADME, organism-based", "parameters": "dose 10 mg/kg, route oral, time infinity", "details": "in vivo", "summary_of_the_method": "(§1)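 Sprague-Dawley rats given 10 mg/kg orally as a suspension in 0.5% CMC / 0.25% Tween-80 / water; plasma exposure followed.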"}, "[5]": {"assay": "Drug metabolism in monkey assessed as compound racemization at 3 mg/kg, po relative to compound AUC", "type": "ADME, organism-based, Macaca mulatta", "details": "rhesus monkey, in vivo"}, "[6]": {"assay": "Cmax in Sprague-Dawley rat at 10 mg/kg, po", "type": "ADME, organism-based", "parameters": "dose 10 mg/kg, route oral", "details": "in vivo", "summary_of_the_method": "as §1"}, "[7]": {"assay": "AUC (0 to infinity) in monkey at 3 mg/kg, po", "type": "ADME, organism-based, Macaca mulatta", "parameters": "dose 3 mg/kg, route oral, time infinity", "details": "rhesus monkey, in vivo"}, "[8]": {"species": "Homo sapiens", "assay": "Induction of apoptosis in lenalidomide-resistant human H929-R10-1 cells assessed as caspase3 induction at 1 nM measured over 150 hrs by live cell imaging analysis", "type": "functional", "summary_of_the_method": "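Lenalidomide-refractory H929 R10-1 cells treated at 1 nM to 1 μM; caspase-3 induction quantified by live cell imaging over 150 h.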"}, "[9]": {"assay": "Tmax in Sprague-Dawley rat at 10 mg/kg, po", "type": "ADME, organism-based", "details": "in vivo", "summary_of_the_method": "as §1"}, "[10]": {"assay": "Antitumor activity against human NCI-H929-1051 cells xenografted in CB17 SCID mouse assessed as reduction in tumor volume at 3 mg/kg, po qd for 21 days measured post last dose by caliper method relative to control", "type": "functional", "parameters": "scale not given: the % may be the effect or the level left", "summary_of_the_method": "(§2)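 Female CB17 SCID mice, 6-8 weeks old, were inoculated subcutaneously with 10×10⁶ NCI-H929-1051 cells, which had been expanded in 10 μM lenalidomide. At about 150 mm³ the mice were randomized (n=8-10/group) and dosed orally once daily for 21 days, with a vehicle control group. Tumors were measured by caliper twice weekly and volume was taken as width²×length/2. Final volumes were taken after the last dose. Data are mean ± SEM.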"}, "[11]": {"species": "Homo sapiens", "assay": "Induction of apoptosis in lenalidomide-resistant human H929-R10-1 cells assessed as increase in cleaved PARP level after 72 hrs by Western blot analysis", "type": "functional", "summary_of_the_method": "(§3)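 H929 R10-1 cells treated with DMSO or compound (1–100 nM) for 72 h, washed in PBS, lysed in NP-40/Tris pH 8 buffer with protease and phosphatase inhibitors; clarified lysates immunoblotted for p27, cleaved caspase-1, -3, -7 and cleaved PARP, with β-tubulin, using fluorescent secondary antibodies.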"}, "[12]": {"assay": "Oral bioavailability in Sprague-Dawley rat at 10 mg/kg", "type": "ADME, organism-based", "details": "in vivo", "summary_of_the_method": "as §1"}, "[13]": {"assay": "Clearance in Sprague-Dawley rat at 2 mg/kg, iv", "type": "ADME, organism-based", "details": "in vivo"}, "[14]": {"species": "Homo sapiens", "assay": "Induction of apoptosis in lenalidomide-resistant human H929-R10-1 cells assessed as increase in cleaved caspase1 level at 1 to 100 nM after 72 hrs by Western blot analysis", "type": "functional", "summary_of_the_method": "as §3"}, "[15]": {"assay": "Solubility of the compound at pH 5", "type": "physicochemical", "details": "buffer"}, "[16]": {"species": "Homo sapiens", "assay": "Induction of apoptosis in lenalidomide-resistant human H929-R10-1 cells assessed as p27 stabilization at 1 to 100 nM after 72 hrs by Western blot analysis", "type": "functional", "summary_of_the_method": "as §3"}, "[17]": {"assay": "Antitumor activity against human NCI-H929-1051 cells xenografted in CB17 SCID mouse assessed as reduction in tumor volume at 10 mg/kg, po qd for 21 days measured post last dose by caliper method relative to control", "type": "functional", "parameters": "scale not given: the % may be the effect or the level left", "summary_of_the_method": "as §2"}, "[18]": {"assay": "Efflux ratio of permeability across apical to basolateral side in human Caco2 cells", "type": "ADME, cell-based", "details": "Caco-2"}, "[19]": {"species": "Homo sapiens", "assay": "Induction of apoptosis in lenalidomide-resistant human H929-R10-1 cells assessed as increase in cleaved caspase3 level at 1 to 100 nM after 72 hrs by Western blot analysis", "type": "functional", "summary_of_the_method": "as §3"}, "[20]": {"species": "Homo sapiens", "assay": "Induction of apoptosis in lenalidomide-resistant human H929-R10-1 cells assessed as increase in cleaved caspase7 level at 1 to 100 nM after 72 hrs by Western blot analysis", "type": "functional", "summary_of_the_method": "as §3"}, "[21]": {"assay": "Metabolic stability in rat liver S9 fraction assessed as parent compound remaining after 60 mins", "type": "ADME, subcellular", "details": "read-out: Stability", "summary_of_the_method": "(§4)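 Compound incubated with human or rat liver S9 fraction; percent parent remaining at 60 min.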"}, "[22]": {"assay": "Antitumor activity against human NCI-H929-1051 cells xenografted in CB17 SCID mouse assessed as reduction in tumor volume at 1 mg/kg, po qd for 21 days measured post last dose by caliper method relative to control", "type": "functional", "parameters": "scale not given: the % may be the effect or the level left", "summary_of_the_method": "as §2"}, "[23]": {"assay": "Metabolic stability in human liver S9 fraction assessed as parent compound remaining after 60 mins", "type": "ADME, subcellular", "details": "read-out: Stability", "summary_of_the_method": "as §4"}}, "note": "Calls of active or inactive are those of the source. No cut-off for these calls is given here.", "data": [{"smiles": "N#Cc1ccc(N2CCN(Cc3ccc(COc4cccc5c4CN([C@@H]4CCC(=O)NC4=O)C5=O)cc3)CC2)c(F)c1", "values": [{"measurement": "IC50", "setting": "[1]", "value": 4510, "unit": "nM"}, {"measurement": "Drug metabolism", "setting": "[2]", "value": "Metabolite_Detected"}, {"measurement": "Cmax", "setting": "[3]", "value": 16, "unit": "nM"}, {"measurement": "AUC(0-inf)", "setting": "[4]", "value": 0.5, "unit": "µM·h"}, {"measurement": "Drug metabolism", "setting": "[5]", "value": "< 9", "unit": "%"}, {"measurement": "Cmax", "setting": "[6]", "value": 60, "unit": "nM"}, {"measurement": "AUC(0-inf)", "setting": "[7]", "value": 0.1, "unit": "µM·h"}]}, {"smiles": "N#Cc1ccc(N2CCN(Cc3ccc(COc4cccc5c4CN([C@H]4CCC(=O)NC4=O)C5=O)cc3)CC2)c(F)c1", "note": "[MEZIGDOMIDE]", "values": [{"measurement": "Activity", "setting": "[8]", "value": "Active"}, {"measurement": "Tmax", "setting": "[9]", "value": 48, "unit": "min"}, {"measurement": "Activity", "setting": "[10]", "value": 83.8, "unit": "%"}, {"measurement": "IC50", "setting": "[1]", "value": 30, "unit": "nM"}, {"measurement": "Activity", "setting": "[11]", "value": "Active"}, {"measurement": "bioavailability", "setting": "[12]", "value": 38, "unit": "%"}, {"measurement": "clearance", "setting": "[13]", "value": 6.8, "unit": "mL/min/kg"}, {"measurement": "Activity", "setting": "[14]", "value": "Active"}, {"measurement": "Drug metabolism", "setting": "[2]", "value": "Metabolite_Detected"}, {"measurement": "Cmax", "setting": "[3]", "value": 220, "unit": "nM"}, {"measurement": "solubility", "setting": "[15]", "value": 90, "unit": "µg/mL"}, {"measurement": "Activity", "setting": "[16]", "value": "Active"}, {"measurement": "AUC(0-inf)", "setting": "[4]", "value": 16.4, "unit": "µM·h"}, {"measurement": "Activity", "setting": "[17]", "value": 85.7, "unit": "%"}, {"measurement": "efflux ratio", "setting": "[18]", "value": 1}, {"measurement": "Activity", "setting": "[19]", "value": "Active"}, {"measurement": "Activity", "setting": "[20]", "value": "Active"}, {"measurement": "Cmax", "setting": "[6]", "value": 3200, "unit": "nM"}, {"measurement": "AUC(0-inf)", "setting": "[7]", "value": 1.1, "unit": "µM·h"}, {"measurement": "remaining at 1 h", "setting": "[21]", "value": 100, "unit": "%"}, {"measurement": "Activity", "setting": "[22]", "value": 75.3, "unit": "%"}, {"measurement": "remaining at 1 h", "setting": "[23]", "value": 99, "unit": "%"}]}]}
